≈ marks a conversion by molar mass, not a printed value.
Key:
Type in all cases: functional
[1] = test system: Staphylococcus aureus; assay: Antimicrobial activity against community-acquired methicillin resistant Staphylococcus aureus expressing PVL and mec type IV gene by broth microdilution method
Summary of the method: (§1)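 Reference broth microdilution MICs per CLSI, with CLSI interpretive criteria (M100-S17) used for susceptible/resistant categories. Panel: 152 CA-MRSA clinical isolates from human infections, collected 2000–2005 at 47 US medical centres. Strains typed by multiplex PCR for SCCmec type (mecA as internal control), with products run on 2% agarose in Tris-acetate-EDTA and stained with ethidium bromide.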

[2] = test system: Staphylococcus aureus; assay: Antimicrobial activity against community-acquired methicillin resistant Staphylococcus aureus expressing PVL gene and mec type IV gene assessed as susceptible strains by broth microdilution method; summary of the method: as §1
[3] = test system: Staphylococcus aureus; assay: Antimicrobial activity against community-acquired methicillin resistant Staphylococcus aureus expressing PVL and mec type IV gene assessed as resistant strains by broth microdilution method; summary of the method: as §1

Row | Compound | MIC [1] | MIC50 [1] | MIC90 [1] | Activity [2] | Activity [3]
1 | CCC[C@@H]1C[C@@H](C(=O)N[C@@H]([C@H]2O[C@H](SC)[C@H](O)[C@@H](O)[C@H]2O)[C@H](C)Cl)N(C)C1 [CLINDAMYCIN] | ≤ 0.25 mg/L | ≤ 0.25 mg/L | ≤ 0.25 mg/L | 100% | 0%
2 | CN(C)[C@@H]1C(O)=C(C(N)=O)C(=O)[C@@]2(O)C(O)=C3C(=O)c4c(O)cccc4[C@@](C)(O)[C@H]3C[C@@H]12 [TETRACYCLINE] | ≤ 0.5 mg/L | ≤ 0.5 mg/L | ≤ 0.5 mg/L | 94.7% | 4.6%
3 | CC[C@H]1OC(=O)[C@H](C)[C@@H](O[C@H]2C[C@@](C)(OC)[C@@H](O)[C@H](C)O2)[C@H](C)[C@@H](O[C@@H]2O[C@H](C)C[C@H](N(C)C)[C@H]2O)[C@](C)(O)C[C@@H](C)C(=O)[C@H](C)[C@@H](O)[C@]1(C)O [ERYTHROMYCIN] | – | > 8 mg/L | > 8 mg/L | 1.3% | 98%
4 | C[C@@H](O)[C@H]1C(=O)N2C(C(=O)O)=C(SCCNC=N)C[C@H]12 [IMIPENEM ANHYDROUS] | ≤ 0.5 mg/L | ≤ 0.5 mg/L | ≤ 0.5 mg/L | 100% | 0%
5 | CN[C@H](CC(C)C)C(=O)N[C@H]1C(=O)N[C@@H](CC(N)=O)C(=O)N[C@H]2C(=O)N[C@H]3C(=O)N[C@H](C(=O)N[C@H](C(=O)O)c4cc(O)cc(O)c4-c4cc3ccc4O)[C@H](O)c3ccc(c(Cl)c3)Oc3cc2cc(c3O[C@@H]2O[C@H](CO)[C@@H](O)[C@H](O)[C@H]2O[C@H]2C[C@](C)(N)[C@H](O)[C@H](C)O2)Oc2ccc(cc2Cl)[C@H]1O [VANCOMYCIN] | – | 1 mg/L (≈ 0.69 µM) | 1 mg/L (≈ 0.69 µM) | 100% | 0%
6 | C[C@H]1COc2c(N3CCN(C)CC3)c(F)cc3c(=O)c(C(=O)O)cn1c23.C[C@H]1COc2c(N3CCN(C)CC3)c(F)cc3c(=O)c(C(=O)O)cn1c23.O [LEVOFLOXACIN] | – | 0.25 mg/L | 0.5 mg/L | 92.8% | 7.2%
7 | C[C@@H](O)[C@H]1C(=O)N2C(C(=O)O)=C(S[C@@H]3CN[C@H](C(=O)N(C)C)C3)[C@H](C)[C@H]12 [MEROPENEM] | – | 2 mg/L (≈ 5.22 µM) | 2 mg/L (≈ 5.22 µM) | 98% | 0%
8 | CO/N=C(\C(=O)N[C@@H]1C(=O)N2C(C(=O)O)=C(CSc3nc(=O)c(O)nn3C)CS[C@H]12)c1csc(N)n1 [CEFTRIAXONE] | – | 32 mg/L (≈ 57.7 µM) | > 32 mg/L | 0% | 98.7%
9 | CCCCCCCCCC(=O)N[C@@H](Cc1c[nH]c2ccccc12)C(=O)N[C@H](CC(N)=O)C(=O)N[C@@H](CC(=O)O)C(=O)N[C@@H]1C(=O)NCC(=O)N[C@@H](CCCN)C(=O)N[C@@H](CC(=O)O)C(=O)N[C@H](C)C(=O)N[C@@H](CC(=O)O)C(=O)NCC(=O)N[C@H](CO)C(=O)N[C@@H]([C@H](C)CC(=O)O)C(=O)N[C@@H](CC(=O)c2ccccc2N)C(=O)O[C@@H]1C | 0.25 mg/L (≈ 0.154 µM) | 0.25 mg/L (≈ 0.154 µM) | 0.5 mg/L (≈ 0.309 µM) | 100% | 0%
10 | C[C@@H](O)[C@H]1C(=O)N2C(C(=O)[O-])=C(c3cn4cnc(C(=O)c5ccc[n+](CC(N)=O)c5)c4s3)[C@H](C)[C@H]12 | – | 0.12 mg/L (≈ 0.242 µM) | 0.25 mg/L (≈ 0.505 µM) | – | –
11 | CC(=O)NC[C@H]1CN(c2ccc(N3CCOCC3)c(F)c2)C(=O)O1 [LINEZOLID] | – | 2 mg/L (≈ 5.93 µM) | 2 mg/L (≈ 5.93 µM) | 100% | –

— ChEMBL document CHEMBL1255268, “Antimicrobial activities of Ceftaroline and ME1036 tested against clinical strains of community-acquired methicillin-resistant Staphylococcus aureus” (2008)
